Columns and labels:
Type in all cases: functional
Conditions in all cases: read-out: GI
IGROV-1 = assay: Growth inhibition of human IGROV-1 cells at 10 uM incubated for 48 hrs by sulforhodamine B assay relative to control
Method in brief: (§1)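 NCI-60 single-dose screen. Cells were grown in RPMI 1640 with 5% FBS and 2 mM L-glutamine and plated 24 h before drug addition. Compound was added at one concentration in DMSO-derived medium and incubated for 48 h at 37 °C in 5% CO2. Read-out was SRB protein stain at 515 nm. Result is percent growth versus the no-drug control and the time-zero cell count; values below 0 indicate lethality.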

NCI/ADR-RES = assay: Growth inhibition of human NCI/ADR-RES cells at 10 uM incubated for 48 hrs by sulforhodamine B assay relative to control
Method in brief: (§2)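 NCI one-dose screen. Cells grown in RPMI 1640 with 5% FBS and 2 mM L-glutamine, plated and incubated 24 h at 37 °C, 5% CO2. DMSO-dissolved drug added, then 48 h further incubation. Adherent cells fixed with cold TCA, suspension cells fixed after settling. Stained with 0.4% SRB, absorbance read at 515 nm. Reported as percent growth relative to no-drug control and time-zero cell number.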

SK-MEL-2 = assay: Growth inhibition of human SK-MEL-2 cells at 10 uM incubated for 48 hrs by sulforhodamine B assay relative to control; method in brief: as §2
NCI-H460 = assay: Growth inhibition of human NCI-H460 cells at 10 uM incubated for 48 hrs by sulforhodamine B assay relative to control; method in brief: as §2
OVCAR-5 = assay: Growth inhibition of human OVCAR-5 cells at 10 uM incubated for 48 hrs by sulforhodamine B assay relative to control; method in brief: as §2
HOP-62 = assay: Growth inhibition of human HOP-62 cells at 10 uM incubated for 48 hrs by sulforhodamine B assay relative to control; method in brief: as §1
SR = assay: Growth inhibition of human SR cells at 10 uM incubated for 48 hrs by sulforhodamine B assay relative to control; method in brief: as §2
KM12 = assay: Growth inhibition of human KM12 cells at 10 uM incubated for 48 hrs by sulforhodamine B assay relative to control; method in brief: as §1
SK-MEL-5 = assay: Growth inhibition of human SK-MEL-5 cells at 10 uM incubated for 48 hrs by sulforhodamine B assay relative to control; method in brief: as §2
SN12C = assay: Growth inhibition of human SN12C cells at 10 uM incubated for 48 hrs by sulforhodamine B assay relative to control; method in brief: as §2
COLO 205 = assay: Growth inhibition of human COLO 205 cells at 10 uM incubated for 48 hrs by sulforhodamine B assay relative to control; method in brief: as §1
HL-60(TB) = assay: Growth inhibition of human HL-60(TB) cells at 10 uM incubated for 48 hrs by sulforhodamine B assay relative to control
Method in brief: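 NCI-60 one-dose screen: same culture, 48 h drug exposure and SRB read-out. Reported as percent growth relative to no-drug control and to time-zero cell number; 0–100 means growth inhibition, below 0 means lethality.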

OVCAR-3 = assay: Growth inhibition of human OVCAR-3 cells at 10 uM incubated for 48 hrs by sulforhodamine B assay relative to control; method in brief: as §2
SK-MEL-28 = assay: Growth inhibition of human SK-MEL-28 cells at 10 uM incubated for 48 hrs by sulforhodamine B assay relative to control; method in brief: as §2
MCF7 = assay: Growth inhibition of human MCF7 cells at 10 uM incubated for 48 hrs by sulforhodamine B assay relative to control; method in brief: as §1
SNB-19 = assay: Growth inhibition of human SNB-19 cells at 10 uM incubated for 48 hrs by sulforhodamine B assay relative to control; method in brief: as §2
SF-268 = assay: Growth inhibition of human SF-268 cells at 10 uM incubated for 48 hrs by sulforhodamine B assay relative to control; method in brief: as §2
RXF 393 = assay: Growth inhibition of human RXF 393 cells at 10 uM incubated for 48 hrs by sulforhodamine B assay relative to control; method in brief: as §2
MDA-MB-468 = assay: Growth inhibition of human MDA-MB-468 cells at 10 uM incubated for 48 hrs by sulforhodamine B assay relative to control; method in brief: as §1
T47D = assay: Growth inhibition of human T47D cells at 10 uM incubated for 48 hrs by sulforhodamine B assay relative to control
Method in brief: (§3)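 NCI one-dose screen across a 59-line panel. Cells were grown in RPMI 1640 with 5% FBS and 2 mM L-glutamine, plated and pre-incubated 24 h, then exposed to drug for 48 h at 37 °C, 5% CO2. Adherent cells were fixed with cold TCA (10% final), stained with 0.4% SRB in 1% acetic acid and read at 515 nm. Result is percent growth relative to no-drug control and time-zero cell count.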

Hs-578T = assay: Growth inhibition of human HS-578T cells at 10 uM incubated for 48 hrs by sulforhodamine B assay relative to control; method in brief: as §1
PC-3 = assay: Growth inhibition of human PC-3 cells at 10 uM incubated for 48 hrs by sulforhodamine B assay relative to control; method in brief: as §2
UO-31 = assay: Growth inhibition of human UO-31 cells at 10 uM incubated for 48 hrs by sulforhodamine B assay relative to control; method in brief: as §3
LOX IMVI = assay: Growth inhibition of human LOX IMVI cells at 10 uM incubated for 48 hrs by sulforhodamine B assay relative to control; method in brief: as §1
NCI-H226 = assay: Growth inhibition of human NCI-H226 cells at 10 uM incubated for 48 hrs by sulforhodamine B assay relative to control; method in brief: as §2
SNB-75 = assay: Growth inhibition of human SNB-75 cells at 10 uM incubated for 48 hrs by sulforhodamine B assay relative to control; method in brief: as §2
M14 = assay: Growth inhibition of human M14 cells at 10 uM incubated for 48 hrs by sulforhodamine B assay relative to control; method in brief: as §1
OVCAR-8 = assay: Growth inhibition of human OVCAR-8 cells at 10 uM incubated for 48 hrs by sulforhodamine B assay relative to control; method in brief: as §2
SF-539 = assay: Growth inhibition of human SF-539 cells at 10 uM incubated for 48 hrs by sulforhodamine B assay relative to control; method in brief: as §2
SF-295 = assay: Growth inhibition of human SF-295 cells at 10 uM incubated for 48 hrs by sulforhodamine B assay relative to control; method in brief: as §2
UACC-62 = assay: Growth inhibition of human UACC-62 cells at 10 uM incubated for 48 hrs by sulforhodamine B assay relative to control; method in brief: as §3
MDA-MB-435 = assay: Growth inhibition of human MDA-MB-435 cells at 10 uM incubated for 48 hrs by sulforhodamine B assay relative to control; method in brief: as §1
EKVX = assay: Growth inhibition of human EKVX cells at 10 uM incubated for 48 hrs by sulforhodamine B assay relative to control; method in brief: as §1
MDA-MB-231 = assay: Growth inhibition of human MDA-MB-231 cells at 10 uM incubated for 48 hrs by sulforhodamine B assay relative to control; method in brief: as §1
K562 = assay: Growth inhibition of human K562 cells at 10 uM incubated for 48 hrs by sulforhodamine B assay relative to control; method in brief: as §1
NCI-H522 = assay: Growth inhibition of human NCI-H522 cells at 10 uM incubated for 48 hrs by sulforhodamine B assay relative to control; method in brief: as §2

SMILES | inhibition of growth at 10 µM (IGROV-1) [%] | inhibition of growth at 10 µM (NCI/ADR-RES) [%] | inhibition of growth at 10 µM (SK-MEL-2) [%] | inhibition of growth at 10 µM (NCI-H460) [%] | inhibition of growth at 10 µM (OVCAR-5) [%] | inhibition of growth at 10 µM (HOP-62) [%] | inhibition of growth at 10 µM (SR) [%] | inhibition of growth at 10 µM (KM12) [%] | inhibition of growth at 10 µM (SK-MEL-5) [%] | inhibition of growth at 10 µM (SN12C) [%] | inhibition of growth at 10 µM (COLO 205) [%] | inhibition of growth at 10 µM (HL-60(TB)) [%] | inhibition of growth at 10 µM (OVCAR-3) [%] | inhibition of growth at 10 µM (SK-MEL-28) [%] | inhibition of growth at 10 µM (MCF7) [%] | inhibition of growth at 10 µM (SNB-19) [%] | inhibition of growth at 10 µM (SF-268) [%] | inhibition of growth at 10 µM (RXF 393) [%] | inhibition of growth at 10 µM (MDA-MB-468) [%] | inhibition of growth at 10 µM (T47D) [%] | also measured
COc1cc2nc(-c3ccc(C(F)(F)F)cc3)cc(OCCN3CCOCC3)c2cc1OC | 13 | 13 | 13 | 13 | 13 | 13 | 13 | 13 | 13 | 13 | 13 | 13 | 13 | 13 | 13 | 13 | 13 | 13 | 13 | 13 | inhibition of growth at 10 µM (Hs-578T): 13%; inhibition of growth at 10 µM (PC-3): 13%; inhibition of growth at 10 µM (UO-31): 13%; inhibition of growth at 10 µM (LOX IMVI): 13%; inhibition of growth at 10 µM (NCI-H226): 13%; inhibition of growth at 10 µM (SNB-75): 13%; inhibition of growth at 10 µM (M14): 13%; inhibition of growth at 10 µM (OVCAR-8): 13%; inhibition of growth at 10 µM (SF-539): 13%; inhibition of growth at 10 µM (SF-295): 13%; inhibition of growth at 10 µM (UACC-62): 13%; inhibition of growth at 10 µM (MDA-MB-435): 13%; inhibition of growth at 10 µM (EKVX): 13%; inhibition of growth at 10 µM (MDA-MB-231): 13%; inhibition of growth at 10 µM (K562): 13%; inhibition of growth at 10 µM (NCI-H522): 13%
COc1cc2nc(-c3ccc(Cl)cc3)cc(OCCCN3CCCC3)c2cc1OC | 62 | 62 | 62 | 62 | 62 | 62 | 62 | 62 | 62 | 62 | 62 | 62 | 62 | 62 | 62 | 62 | 62 | 62 | 62 | 62 | inhibition of growth at 10 µM (Hs-578T): 62%; inhibition of growth at 10 µM (PC-3): 62%; inhibition of growth at 10 µM (UO-31): 62%; inhibition of growth at 10 µM (LOX IMVI): 62%; inhibition of growth at 10 µM (NCI-H226): 62%; inhibition of growth at 10 µM (SNB-75): 62%; inhibition of growth at 10 µM (M14): 62%; inhibition of growth at 10 µM (OVCAR-8): 62%; inhibition of growth at 10 µM (SF-539): 62%; inhibition of growth at 10 µM (SF-295): 62%; inhibition of growth at 10 µM (UACC-62): 62%; inhibition of growth at 10 µM (MDA-MB-435): 62%; inhibition of growth at 10 µM (EKVX): 62%; inhibition of growth at 10 µM (MDA-MB-231): 62%; inhibition of growth at 10 µM (K562): 62%; inhibition of growth at 10 µM (NCI-H522): 62%

Source: ChEMBL document CHEMBL4732237, “Discovery of 4-alkoxy-2-aryl-6,7-dimethoxyquinolines as a new class of topoisomerase I inhibitors endowed with potent in vitro anticancer activity” (2021)
